MMP-13 inhibitor: human MMP13 inhibitors, primary screen, biochemical, FRET peptide cleavage. MMP-13 fTHP FRET cleavage, Mca fluorescence. inhibition, % at 4 µM. AID 570, 2006. 0.07% of 65,000 active. Collagenase 3 (Homo sapiens), P45452;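 active = inhibition above the mean of compound-free control plate wells plus 3 SD, cut at about 14% in these data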;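 also: 0% = DMSO wells and 100% = wells with reference MMP-13 inhibitor after basal subtraction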
HePTP inhibitor: inhibitors of human HePTP phosphatase, primary screen, biochemical, absorbance, leukemia target; recombinant HePTP phosphatase activity, OD absorbance; 0.64% of 110,000 active; AID 521, 2006; Tyrosine-protein phosphatase non-receptor type 7 (Homo sapiens), P35236; inhibition, % at 20 µM; in the data active = inhibition above about 50%;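 also: plate controls were vehicle for no effect and reference inhibitor for full effect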
SF-1 act: activators of human SF-1, primary screen, cell-based, CHO-K1, Gal4-SF-1 LBD, luciferase luminescence | Steroidogenic factor 1 (Homo sapiens), Q13285 | CHO-K1 Gal4-SF-1 LBD luciferase reporter; % increase over DMSO SF-1-specific signal | activation, % at 10 µM | 1.9% of 65,000 active | AID 522, 2006;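 active = activation above the mean activation of all tested compounds plus 3 SD, cut at about 50% in these data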
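System: CHO-K1 cells with Gal4–hSF-1 LBD chimera plus Gal4-driven luciferase; quantity: 4,000 CHO-K1 cells per well; compound: one dose, 10 µM compound, 1% DMSO; times: 20 h compound treatment, 37 °C; measured by: SteadyLite luciferase luminescence; read-out: percent activation versus DMSO; benchmarks: DMSO and mock-transfected background; replicates: one test per compound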
RORA act: activators of orphan receptor RORA, primary screen, cell-based, luminescence. 1.5% of 65,000 active. AID 560, 2006. activation, % at 10 µM. Nuclear receptor ROR-alpha (Homo sapiens), P35398. CHO-K1 Gal4-RORA LBD luciferase reporter; percent increase over mock-subtracted basal signal;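 active = activation above the mean of all tested compounds plus 3 SD, cut at about 49% in these data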;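 also: 0% = DMSO-treated RORA cells and 100% = added signal equal to DMSO minus mock-transfected cells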
Target sequence (P35398 whole entry, looked up, the tested form may be a part): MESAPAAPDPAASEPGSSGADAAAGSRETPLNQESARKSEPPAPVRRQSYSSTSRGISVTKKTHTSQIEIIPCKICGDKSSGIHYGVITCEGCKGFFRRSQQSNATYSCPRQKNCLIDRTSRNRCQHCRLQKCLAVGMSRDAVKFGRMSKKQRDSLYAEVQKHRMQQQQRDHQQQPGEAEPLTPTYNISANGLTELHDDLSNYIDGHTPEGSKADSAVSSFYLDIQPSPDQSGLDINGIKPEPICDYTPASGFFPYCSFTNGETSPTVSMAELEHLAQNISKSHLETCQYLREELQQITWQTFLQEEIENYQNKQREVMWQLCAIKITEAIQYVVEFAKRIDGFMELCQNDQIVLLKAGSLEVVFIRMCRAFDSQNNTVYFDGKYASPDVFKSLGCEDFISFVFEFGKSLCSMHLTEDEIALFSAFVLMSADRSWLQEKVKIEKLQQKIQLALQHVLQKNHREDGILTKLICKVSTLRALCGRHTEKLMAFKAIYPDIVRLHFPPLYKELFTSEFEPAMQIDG
AP complement: alternative complement pathway inhibitors, primary screen, biochemical, ELISA, human serum, orthogonally pooled compounds; inhibition, % at 5 µM; LPS-coated ELISA, C3 deposition; tested in compound mixtures; 0.08% of 62,000 active;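 active = inhibition above 30% in each of the two pooled mixtures holding the compound, so the lower value exceeds 30%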;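 also: 0% = serum in Mg-EGTA without compound and 100% = EDTA serum blank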
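Assay system: Human serum alternative complement pathway, C3 deposition on LPS-coated wells | Incubation: 1 h serum-compound exposure at 37 °C | Doses: 5 µM per compound in ten-compound mixtures | Read-out: Percent inhibition | Technique: ELISA with HRP anti-human C3 antibody, TMB substrate, absorbance 450 nm | Replication: Two pool placements per compound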
Ec RNAP inh: E. coli RNAP inhibitors, biochemical. E. coli RNA polymerase, fluorescence transcription assay. inhibition, %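 (tested at 10 µM)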. 0.2% of 62,000 active; in the data active = inhibition above about 20%;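 also: 0% = enzyme without compound and 100% = no enzyme blank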
The depositor's hits bear a star; . = not tested or not shown; ! = a repeat was not active. Rows were chosen to be rich in hits. Some 2.4% of all compounds tested hit in one or more screens of this group.

SMILES	MMP-13 inhibitor	HePTP inhibitor	SF-1 act	RORA act	AP complement	Ec RNAP inh
COc1ccc(S(=O)(=O)N2CCN(Cc3ccc([N+](=O)[O-])cc3)CC2)cc1	.	57*	.	.	.	.
COc1cc(C(=O)Nc2ccc3c(c2)OCCO3)ccc1OC(F)F	2	6	64*	76*	26	-10
CCCCOC(=O)Nc1nc2ccc(OC)cc2s1	-1	9	23	52*	2	11
O=C(O)c1nc2ccccc2nc1C(=O)O	-2	8	58*	44	13	1
O=C(O)/C=C/c1ccc(-c2ccc(Cl)c(Cl)c2)o1	.	9	.	.	.	.
CC(C)OP(=O)(OC(C)C)C(Nc1ccc(Br)cc1)c1ccc(O)cc1 (configuration not stated)	.	0	.	.	.	.
CSc1ccc(/C=N/n2nnnc2N)cc1	-24	-4	25	51*	0	4
CCOc1ccc(-c2cc(C)n3nc(C(=O)Nc4ccc(C(C)=O)cc4)cc3n2)cc1	.	94*	.	.	.	.
COCCOC(=O)c1[nH]c2c(c1C)C(=O)CC(c1cc(OC)ccc1OC)C2 (configuration not stated)	2	7	7	75*	17	3
Cc1cc(C)c(C#N)c(SCC2COc3ccccc3O2)n1 (configuration not stated)	-1	4	-24	-5	-3	5
CCOc1ccc(C(=O)Nc2ccc(NC(=O)c3ccco3)c(OC)c2)cc1[N+](=O)[O-]	.	104*	.	.	.	.
Cc1noc(C)c1C(=O)OCC(=O)c1ccc[nH]1	-6	5	14	18	4	6
COc1cc(C2CC(=O)NC(C)=C2C(=O)OC(C)C)c(Br)c(OC)c1OC (configuration not stated)	.	0	.	.	.	.
C=C(C)C1CCC(C)=C1CC/C(C)=N/NC(N)=S (configuration not stated)	.	-14	.	.	.	.
COc1ccc(CNC(=O)C(C)NC(=O)c2cc3ccccc3o2)cc1 (configuration not stated)	0	6	6	-11	16	39*
CCOC(=O)c1nn(-c2ccc3c(c2)CCN3C(C)=O)cc1O	-366	3	65*	58*	-12	0
CCC(C)OC(=O)c1[nH]c2c(c1C)C(=O)CC(c1ccc(N(C)C)cc1)C2 (configuration not stated)	4	7	57*	44	19	6
COc1cc(/C=C(\C#N)C(=O)c2ccccc2)ccc1O	.	9	.	.	.	.
CCOCCOC(=O)c1[nH]c2c(c1C)C(=O)CC(c1ccc(N(C)C)cc1)C2 (configuration not stated)	4	2	24	6	6	1
Cc1cc(NCCCN2CCOCC2)n2ncc(-c3ccc(Cl)cc3)c2n1	-71	7	70*	62*	8	.
CCn1ccc(C(=O)Nc2ccc(Cl)cn2)n1	-2	1	78*	59*	9	9
CCC(=O)Nc1cccc(NC(=O)c2cc3ccccc3o2)c1	4	-5	25	58*	-6	3
CCOC(=O)CSc1nc2ccccc2c(=O)n1C	1	0	4	-19	.	.
Cc1ccc([N+](=O)[O-])c(OCC(=O)Oc2ccccc2)c1	.	1	.	.	.	.
CN(C)CCCNC(=O)CN(c1cccc(Cl)c1)S(=O)(=O)c1ccccc1	.	-4	.	.	.	.
SMILES	MMP-13 inhibitor	HePTP inhibitor	SF-1 act	RORA act	AP complement	Ec RNAP inh
c1ccc2c(c1)oc1c(Nc3ccc(CN4CCOCC4)cc3)ncnc12	-3	7	54*	14	8	3
Cc1nc2c(sc3nc4c(cc32)COC(C)(C)C4)c(=O)n1CC(=O)NCc1ccco1	-15	-14	134*	101*	2	2
CCOC(=O)c1oc2ccc(CNC3CCCCC3)c(Cl)c2c1C	.	9	.	.	.	.
O=C(O)c1cccc(NC2=C(Cl)C(=O)N(c3ccc(Cl)cc3)C2=O)c1	.	104*	.	.	.	.
CCS(=O)(=O)Nc1cc(-c2nc3cccnc3s2)ccc1C	-11	5	71*	32	12	10
C=CCN=C1CC(C)(C)CC(=O)/C1=C(/O)CCC	.	102*	.	.	.	.
O=C(Cc1ccc2cccnc2c1)c1ccc(O)cc1O	1	4	39	60*	13	0
O=C(COc1ccc(Cl)cc1Br)N1CCN(c2ccccn2)CC1	.	10	.	.	.	.
Nc1ccc2nc(-c3ccc(Cl)cc3)[nH]c2c1	-242	4	64*	82*	11	3
C#CCOc1ccc(/C=C2\C(=O)NC(=O)N(c3ccc(Cl)cc3)C2=O)cc1OCC	.	0	.	.	.	.
O=C(c1cc(-c2ccc3c(c2)OCO3)on1)N1CCN(c2ccc(F)cc2)CC1	-8	6	5	-9	11	5
Cc1cc(C)n(-c2ccc(C(=O)Nc3nc4ccccc4s3)cc2)n1	-13	2	26	49*	-9	1
CCOc1cc(-c2c(C#N)c(N)nc3c2CCCC3)ccc1O	7	0	2	13	-1	5
CCOC(=O)CC(=O)CSc1nnc2c(n1)[nH]c1ccccc12	1	7	53*	45	8	9
Cc1ccc(C(=O)NC(=S)NCCCN2CCOCC2)cc1	.	103*	.	.	.	.
COC(=O)c1cc(NC(=O)c2ccc3c(c2)OCCO3)cc(C(=O)OC)c1	.	2	.	.	.	.
O=C(Nc1ccc2oc(-c3cccc(Cl)c3Cl)nc2c1)c1ccco1	.	101*	.	.	.	.
CCOC(=O)c1sc(NC(=O)COc2ccccc2C)c(C(=O)OCC)c1C	.	1	.	.	.	.
CC(=O)Nc1ccc(OC(=O)c2cccc([N+](=O)[O-])c2)cc1	.	-10	.	.	.	.
O=C(O)c1cc(N2C(=O)C=CC2=O)ccc1Cl	.	50*	.	.	.	.
Cc1cc(C(=O)Nc2sc3c(c2C#N)CCC(C(C)(C)C)C3)no1 (configuration not stated)	-2	-7	58*	-7	2	-2
O=C(CC1Sc2ccc(C(F)(F)F)cc2NC1=O)Nc1cccc(C(F)(F)F)c1 (configuration not stated)	.	0	.	.	.	.
COc1cc(/C=N/Nc2nc(Nc3ccccc3)nc(N3CCOCC3)n2)ccc1OCc1ccccc1	.	-4	.	.	.	.
CCOC(=O)c1c(NC(=O)C2C3CCC(O3)C2C(=O)O)sc2c1CCC(CC)C2 (configuration not stated)	.	103*	.	.	.	.
COc1cccc(CN2CCN(Cc3ccccc3[N+](=O)[O-])CC2)c1	.	-3	.	.	.	.
O=C(CSc1ccccn1)c1ccc(-c2ccccc2)cc1	.	2	.	.	.	.
c1ccc(NC2=Nc3ccccc3CS2)cc1	1	-10	24	89*	-28	9
O=C(COc1ccc(F)c(Cl)c1)c1ccc[nH]1	-11	6	11	-5	21	9

Screening data from PubChem BioAssay.
